This note sets out measurements from publication PMC11168086 (RSC Advances, 2024).

Series [1] concerns A2780 (ovarian cancer) cells. The series is described as follows: MTT antiproliferative assay, A2780. The series is classed as cell-based, human. The conditions noted are these: for Lipophilic efficiency (LipE = pIC50 – logP): A2780; for IC50: Homo sapiens, A2780, 72 h. Put shortly:
(§1)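 Cells from ECACC were grown in MEM with 10% FBS, non-essential amino acids and penicillin-streptomycin, at 37 °C and 5% CO2. Cells were seeded at 5000 per well, left overnight, then exposed to test compound 72 h. MTT was added for 4 h, and formazan was dissolved in DMSO (60 min, 37 °C) and read at 545 nm. Compounds giving >50% inhibition at 10 μM were rerun over 0.1–30 μM for IC50. Two independent experiments used five wells each, with cisplatin as positive control.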
A general note: Tetrazolium dyes change colour on reduction, which living cells bring about.

Series [2] is described as follows: Intestinal-specific PAMPA. The series is classed as in vitro ADME. The conditions noted are these: pH 6.5. Put shortly: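 Donor solutions at nominal 500 μM came from 10 mM DMSO stocks diluted in phosphate donor buffer, pH 6.5. The acceptor buffer held 5% DMSO. The membrane was phosphatidylcholine plus cholesterol in chloroform/dodecane/hexane (5:25:70 v/v). Plates were incubated 4 h at 37 °C, covered. Acceptor UV-vis absorbance was read over 250–500 nm. Pa was calculated by the Wohnsland–Faller equation from acceptor versus equilibrium absorbance at λmax.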
For orientation: The PAMPA barrier holds no transporters, so it reflects passive diffusion.

A short description of series [3]: Kinetic aqueous solubility. The series is classed as physicochemical. As to conditions: PBS buffer, pH 7.4, aqueous buffer, kinetic from dmso stock. In short, it runs like this: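 10 mM DMSO stocks were diluted into PBS pH 7.4 to a 500 μM target and shaken 2 h at room temperature. Samples were vacuum-filtered, diluted with acetonitrile to prevent precipitation, and scanned by UV-vis over 250–500 nm. Concentration was derived from a 3-point calibration at each compound's λmax.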

Series [4] has as its system MCF7 (breast cancer) cells. The series is described as follows: MTT antiproliferative assay, MCF7. The series is classed as cell-based, human. As to conditions: for IC50: MCF-7, MTT, 72 h; for Lipophilic efficiency (LipE = pIC50 – logP): MCF-7. Put shortly: as §1
Series [5] deals with HeLa (cervical cancers) cells. The series is described as follows: MTT antiproliferative assay, HeLa. It is filed as cell-based, human. The conditions noted are these: for IC50: Homo sapiens, 72 h. In short, it runs like this:
as §1

For series [6], the system named is MDA-MB-231 (breast cancer) cells. The series is described as follows: MTT antiproliferative assay, MDA-MB-231. The series is classed as cell-based, human. As to conditions: for IC50: Homo sapiens, MDA-MB-231, 72 h, MDA-MB-231, MTT, 72 h; for Lipophilic efficiency (LipE = pIC50 – logP): MDA-MB-231. Put shortly: as §1

Each structure is given as a SMILES string. ≈ marks a conversion by molar mass, not a printed value.

By IC50 is commonly meant the concentration needed to halve the response being measured. Read a low IC50 as inhibition by little substance. One may read the Papp as a coefficient for how fast a substance crosses the barrier. A high value points to fast passage. In general, kinetic solubility refers to solubility judged after dilution from a stock solution rather than from solid. Consider `COc1ccc(COC[C@@](O)(CNCc2ccccc2)[C@@H]2CC[C@@H](C)C[C@H]2OCc2ccc(OC)cc2)cc1` [Compound 50a], for which the “Lipophilic efficiency (LipE = pIC50 – logP)” value is on record as −0.88 in series [1], −0.83 in series [4], −1.23 in series [5] and −1.01 in series [6]. The IC50 was 1.6 µM in series [1]; 1.4 µM in series [4] (Homo sapiens, MCF7, 72 h); 3.7 µM in series [5]; 2.2 µM in series [6]. Besides, the apparent permeability (Papp) at 4 h, 500 μM in series [2] amounted to 32.4 ± 7.6 ×10⁻⁶ cm/s. In addition, the solubility (kinetic) at 2 h in series [3] was 202 ± 1 µM (≈ 108 µg/mL).
As for `C[C@@H]1CC[C@@H]([C@](C)(O)CNCc2ccc(F)cc2)[C@H](OCc2ccccc2)C1` [Compound 7a], the kinetic solubility at 2 h in series [3] amounted to 2.5 ± 0.1 µM (≈ 0.964 µg/mL). Further, the IC50 worked out at 20.3 µM in series [4] (Homo sapiens, MCF7, 72 h) and 24.3 µM in series [5].
Take `C[C@@H]1CC[C@@H]([C@](O)(CNCc2cccc3ccccc23)COCc2ccccc2)[C@H](OCc2ccccc2)C1` [Compound 41a]: the “Lipophilic efficiency (LipE = pIC50 – logP)” value is −2.57 in series [1], −2.64 in series [4], −2.28 in series [5] and −2.42 in series [6]. The IC50 was 5 µM in series [1]; 5.9 µM in series [4] (Homo sapiens, MCF7, 72 h); 2.6 µM in series [5]; 3.6 µM in series [6]. The same compound returned a kinetic solubility at 2 h in series [3] of 1 ± 0.03 µM (≈ 0.524 µg/mL).
With `C[C@@H]1CC[C@@H]([C@](O)(CNCc2ccccc2)COCc2ccccc2)[C@H](OCc2ccccc2)C1` [Compound 34a], the “Lipophilic efficiency (LipE = pIC50 – logP)” value is listed as −1.36 in series [1], −1.05 in series [4], −1.16 in series [5] and −1.35 in series [6]. Further, the IC50 in series [1] is 4.1 µM; in series [4] (Homo sapiens, MCF7, 72 h), 2 µM; in series [5] it was 2.6 µM; in series [6] it was 4 µM. Besides, the kinetic solubility at 2 h in series [3] turned out to be 2.8 ± 0.2 µM (≈ 1.33 µg/mL).
As for `C=C(COCc1ccc(F)cc1)[C@@H]1CC[C@@H](C)C[C@H]1OCc1ccc(F)cc1` [Compound 30b], in series [3], the solubility (kinetic) at 2 h amounted to 17.6 ± 0.6 µM (≈ 6.8 µg/mL).
As to `C[C@@H]1CC[C@@H]([C@](C)(O)Cn2cnc3ccccc32)[C@H](OCc2ccccc2)C1` [Compound 15a], the IC50 in series [1] was 12.3 µM; in series [4] (Homo sapiens, MCF7, 72 h) it was 7 µM; in series [5], 11.6 µM; in series [6] it was 16.7 µM. The same compound gave a Papp at 4 h, 500 μM in series [2] of 39.3 ± 4.2 ×10⁻⁶ cm/s. The compound also registered a kinetic solubility at 2 h in series [3] of 38.7 ± 2 µM (≈ 14.6 µg/mL). In addition, the “Lipophilic efficiency (LipE = pIC50 – logP)” value in series [4] was 0.02.
In series [3], `C[C@@H]1CC[C@@H]([C@](C)(O)CNCc2ccccc2F)[C@H](OCc2ccccc2)C1` [Compound 9a] yielded a solubility (kinetic) at 2 h of 1.4 ± 0.02 µM (≈ 0.54 µg/mL). For the same compound, the IC50 came out at 8.6 µM in series [4] (Homo sapiens, MCF7, 72 h) and 6.5 µM in series [5]. The results for the “Lipophilic efficiency (LipE = pIC50 – logP)” value in series [4] and in series [5] were −0.21 and −0.09, respectively.
With `C[C@@H]1CC[C@@H]([C@](C)(O)CNCc2ccccc2)[C@H](OCc2ccccc2)C1` [Compound 6a], the “Lipophilic efficiency (LipE = pIC50 – logP)” value stood at 0.12 in series [1], 0.18 in series [4], 0.09 in series [5] and 0.01 in series [6]. Moreover, the IC50 in series [1] is 2.6 µM; in series [4] (Homo sapiens, MCF7, 72 h), 2.3 µM; in series [5] it was 2.8 µM; in series [6] it was 3.4 µM. Further, the kinetic solubility at 2 h in series [3] was found to be 3.3 ± 0.01 µM (≈ 1.21 µg/mL).
On to `C=C(COCc1ccc(OC)cc1)[C@@H]1CC[C@@H](C)C[C@H]1OCc1ccc(OC)cc1` [Compound 30c], for which the solubility (kinetic) at 2 h in series [3] was determined as 31.5 ± 1.3 µM (≈ 12.9 µg/mL). In series [5], this compound came in with an IC50 of 24.7 µM.
Take `C[C@@H]1CC[C@@H]([C@](C)(O)CNCc2cccc3ccccc23)[C@H](OCc2ccccc2)C1` [Compound 13a]: the IC50 in series [1] is 13.7 µM; in series [4] (Homo sapiens, MCF7, 72 h), 4.3 µM; in series [5], 5.4 µM; in series [6], 25 µM. For the same compound, the solubility (kinetic) at 2 h in series [3] came out at 2.1 ± 0.1 µM (≈ 0.877 µg/mL). Moreover, the “Lipophilic efficiency (LipE = pIC50 – logP)” value is recorded as −0.94 in series [4] and −1.04 in series [5].
As for `C[C@@H]1CC[C@@H]([C@](O)(COCc2ccccc2)Cn2ccnc2)[C@H](OCc2ccccc2)C1` [Compound 42b], the kinetic solubility at 2 h in series [3] amounted to 5.2 ± 0.3 µM (≈ 2.26 µg/mL).
With `COc1ccc(CNC[C@](O)(COCc2ccc(F)cc2)[C@@H]2CC[C@@H](C)C[C@H]2OCc2ccc(F)cc2)cc1` [Compound 46a], the “Lipophilic efficiency (LipE = pIC50 – logP)” value in series [1] was −1.12; in series [5] it was −1.33; in series [6], −1.22. For the same compound, the concentration for half-maximal inhibition (IC50) in series [1] was 1.5 µM; in series [4] (Homo sapiens, MCF7, 72 h) it was below 1 µM; in series [4] it was 0.9 µM; in series [5] it was 2.5 µM; in series [6] it was 1.9 µM. Further, in series [2], the Papp at 4 h, 500 μM amounted to 29.5 ± 3.6 ×10⁻⁶ cm/s. The compound further had a kinetic solubility at 2 h in series [3] of 88 ± 0.9 µM (≈ 47.5 µg/mL).
As to `C=C(COCc1ccccc1)[C@@H]1CC[C@@H](C)C[C@H]1OCc1ccccc1` [Compound 30a], the solubility (kinetic) at 2 h in series [3] is 40.8 ± 5 µM (≈ 14.3 µg/mL).
On the same count and under the same terms, then `C=C(C)[C@@H]1CC[C@@H](C)C[C@H]1OCc1ccccc1` [Compound 2a, O-benzyl isopulegol], with 1.1 ± 0.01 µM (≈ 0.269 µg/mL).
Turning to `C[C@@H]1CC[C@@H]([C@](C)(O)Cn2ccnc2)[C@H](OCc2ccccc2)C1` [Compound 14a], the kinetic solubility at 2 h in series [3] came to 4.1 ± 0.7 µM (≈ 1.35 µg/mL). This compound also displayed an IC50 in series [5] of 24.5 µM.
Compound `C=C(C)[C@@H]1CC[C@@H](C)C[C@H]1OCc1ccc(OC)cc1` [Compound 2c] had a Papp at 4 h, 500 μM in series [2] of 26.1 ± 5.4 ×10⁻⁶ cm/s. This compound yielded a kinetic solubility at 2 h in series [3] of 247 ± 2.8 µM (≈ 67.8 µg/mL).
Compound `C[C@@H]1CC[C@@H]([C@@](O)(COCc2ccccc2)Cn2ccnc2)[C@H](OCc2ccccc2)C1` [Compound 42a] registered a kinetic solubility at 2 h in series [3] of 7.7 ± 0.7 µM (≈ 3.35 µg/mL).
`C[C@@H]1CC[C@@H]([C@@](O)(CNCc2cccc3ccccc23)COCc2ccccc2)[C@H](OCc2ccccc2)C1` [Compound 41b]: the “Lipophilic efficiency (LipE = pIC50 – logP)” value was −2.48 in series [1], −2.62 in series [4], −2.27 in series [5] and −2.28 in series [6]. Besides, the IC50 in series [1] worked out at 4.1 µM; in series [4] (Homo sapiens, MCF7, 72 h) it was 5.7 µM; in series [5], 2.5 µM; in series [6], 2.6 µM. For the same compound, the solubility (kinetic) at 2 h in series [3] was 0.5 ± 0.01 µM (≈ 0.262 µg/mL).
Take `C[C@@H]1CC[C@@H]([C@@](O)(CNCc2ccccc2)COCc2ccccc2)[C@H](OCc2ccccc2)C1` [Compound 34b]: the “Lipophilic efficiency (LipE = pIC50 – logP)” value in series [1] is given as −1.26; in series [4], −1.32; in series [5], −1.11; in series [6], −1.28. In addition, the IC50 in series [1] was 3.3 µM; in series [4] (Homo sapiens, MCF7, 72 h) it was 3.7 µM; in series [5], 2.3 µM; in series [6], 3.4 µM. Moreover, in series [3], the kinetic solubility at 2 h was determined as 8 ± 1 µM (≈ 3.79 µg/mL).
Take `C=C(C)[C@@H]1CC[C@@H](C)C[C@H]1OCc1ccc(F)cc1` [Compound 2b]: the Papp at 4 h, 500 μM in series [2] amounted to 50.7 ± 4.7 ×10⁻⁶ cm/s. This compound also displayed a solubility (kinetic) at 2 h in series [3] of 90 ± 4.8 µM (≈ 23.6 µg/mL).
